Assay results: ChEMBL document CHEMBL1138476 (J Med Chem, 2009)
≈ marks a conversion by molar mass, not a printed value. One block for each compound: values may come before it. Calls of active or inactive are those of the source. The rule behind the calls is not given here.

Assays:
[1] = Lipophilicity log P of the compound; type: physicochemical; details: octanol/water
[2] = Aqueous solubility at pH 7; type: physicochemical; details: aqueous medium
[3] = Aqueous solubility at pH 7.4; type: physicochemical; details: aqueous medium
Summary of the method: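 Solubility measured in water at pH 7.4.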

[4] = Solubility in dilute HCl at pH 2.3; type: physicochemical
Rattus norvegicus [5] = assay: Anxiolytic activity in rat assessed as increase in time spent on open arm at 18 mg/kg, po by elevated plus-maze test; type: functional, organism-based; design: dose 18 mg/kg
Summary of the method: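 Rat elevated plus maze: percent of test time spent in the open arms. Oral dosing in 0.25% Methocel 60 min before testing; n = 12 per dose, mean ± SEM. Analysed by ANOVA followed by Fisher's LSD comparisons against vehicle.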

Rattus norvegicus [6] = assay: Anxiolytic activity in rat assessed as decrease in latency to exit dark chamber at 10 mg/kg, po by defensive withdrawal test relative to untreated control; type: functional; design: scale not given: the % may be the effect or the level left
Summary of the method: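 Rat defensive withdrawal: latency to leave the dark chamber and explore the open field, maximum 900 s. Dosed orally in 0.25% Methocel 60 min before testing; n = 8 per dose, mean ± SEM. Analysed by Kruskal–Wallis followed by Mann–Whitney U against vehicle.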

[7] = target: T1, Corticotropin-releasing factor receptor 1 (Rattus norvegicus, UniProt P35353); assay: Displacement of [125I]Tyro-rat/human CRF from CRF1 receptor in rat cortical membrane by gamma counting; type: cell membranes
T1 sequence (P35353 whole entry): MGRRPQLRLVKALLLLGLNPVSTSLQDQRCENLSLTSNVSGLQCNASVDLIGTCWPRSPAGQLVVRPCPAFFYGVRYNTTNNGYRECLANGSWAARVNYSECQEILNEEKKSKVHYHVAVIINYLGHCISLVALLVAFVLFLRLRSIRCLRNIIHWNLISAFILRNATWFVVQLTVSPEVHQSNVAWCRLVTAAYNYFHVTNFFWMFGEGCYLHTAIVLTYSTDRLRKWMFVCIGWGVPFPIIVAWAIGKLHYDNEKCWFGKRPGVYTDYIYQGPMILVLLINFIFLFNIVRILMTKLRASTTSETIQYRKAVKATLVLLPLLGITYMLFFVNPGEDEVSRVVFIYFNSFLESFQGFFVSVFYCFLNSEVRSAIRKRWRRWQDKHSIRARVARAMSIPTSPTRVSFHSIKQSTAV
Summary of the method: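 Binding to CRF receptors in rat cortical homogenate.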

[8] = AUC in Beagle dog at 1 mg/kg, po by cassette dosing; type: ADME, organism-based, Canis lupus familiaris; design: dose 1 mg/kg, route oral; details: plasma
[9] = Cmax in Beagle dog at 1 mg/kg, po by cassette dosing; type: ADME, organism-based, Canis lupus familiaris; design: dose 1 mg/kg, route oral; details: in vivo
[10] = Half life in Beagle dog at 1 mg/kg, po by cassette dosing; type: ADME, organism-based, Canis lupus familiaris; design: dose 1 mg/kg, route oral; details: in vivo
[11] = Half life in Beagle dog by discrete dosing; type: ADME, organism-based, Canis lupus familiaris; details: in vivo
[12] = target: T1, Corticotropin-releasing factor receptor 1; assay: Agonist activity at CRF1 receptor in rat pituitary cells
[13] = Clearance in rat at 1 mg/kg, iv and 5 mg/kg, po; type: ADME, organism-based; details: in vivo
Summary of the method: (§1)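 Rats (n = 3) received 1 mg/kg iv in 10% DMAC, 70% propylene glycol and deionized water, or 5 mg/kg orally in 0.5% methylcellulose.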

[14] = Volume of distribution at steady state in rat at 1 mg/kg, iv and 5 mg/kg, po; type: ADME, organism-based; details: in vivo, read-out: Vdss
Summary of the method: (§2)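 Rats (n = 3) dosed iv at 1 mg/kg in 10% DMAC, 70% propylene glycol and deionized water, and orally at 5 mg/kg in 0.5% methylcellulose.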

[15] = Cmax in rat at 5 mg/kg, po; type: ADME, organism-based; design: dose 5 mg/kg, route oral; details: in vivo; summary of the method: as §1
[16] = Tmax in rat at 5 mg/kg, po; type: ADME, organism-based; design: dose 5 mg/kg, route oral; details: in vivo; summary of the method: as §2
[17] = Oral bioavailability in rat at 5 mg/kg; type: ADME, organism-based; details: in vivo
Summary of the method: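 Rats (n = 3) were dosed at 1 mg/kg iv in 10% DMAC, 70% propylene glycol and deionized water, and at 5 mg/kg po in 0.5% methylcellulose.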

[18] = AUC (0 to infinity) in chimpanzee at 0.5 mg/kg, iv; type: ADME, organism-based, Pan troglodytes; design: time infinity, dose 0.5 mg/kg, route intravenous; details: plasma
Summary of the method: (§3)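 Chimpanzee PK. Oral: 1 mg/kg in two alert animals, given as a 1 mg/mL suspension in 50–50 (v/v) 0.5% methylcellulose/Tang orange juice with 1% Tween-80. IV: 0.5 mg/kg in one animal in 10% DMAC, 70% propylene glycol and deionized water, infused over 10 min (0.2 mL/kg). EDTA blood was taken predose and at 2–96 h; iv sampling added 6, 15 and 30 min.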

[19] = AUC (0 to infinity) in chimpanzee at 1 mg/kg, po; type: ADME, organism-based, Pan troglodytes; design: time infinity, dose 1 mg/kg, route oral; details: plasma; summary of the method: as §3
[20] = Cmax in chimpanzee at 1 mg/kg, po; type: ADME, organism-based, Pan troglodytes; design: dose 1 mg/kg, route oral; details: in vivo; summary of the method: as §3
[21] = Clearance in chimpanzee at 0.5 mg/kg, iv; type: ADME, organism-based, Pan troglodytes; design: dose 0.5 mg/kg, route intravenous; details: in vivo; summary of the method: as §3
[22] = Volume of distribution at steady state in chimpanzee at 0.5 mg/kg, iv; type: ADME, organism-based, Pan troglodytes; design: dose 0.5 mg/kg, route intravenous; details: in vivo, read-out: Vdss
Summary of the method: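 Single chimpanzee given 0.5 mg/kg iv over 10 min (0.2 mL/kg) in 10% DMAC, 70% propylene glycol and deionized water. EDTA blood taken predose, at 6, 15 and 30 min, and at 2 to 96 h.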

[23] = Elimination half life in chimpanzee at 0.5 mg/kg, iv; type: ADME, organism-based, Pan troglodytes; design: dose 0.5 mg/kg, route intravenous; details: in vivo, read-out: beta t1/2 (converted)
Summary of the method: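 One chimpanzee received 0.5 mg/kg iv over 10 min (0.2 mL/kg) in 10% DMAC, 70% propylene glycol and deionized water. Blood was drawn into EDTA predose and at 6, 15, 30 min and 2, 4, 6, 9, 12, 24, 36, 48, 72 and 96 h.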

[24] = Elimination half life in chimpanzee at 1 mg/kg, po; type: ADME, organism-based, Pan troglodytes; design: dose 1 mg/kg, route oral; details: in vivo, read-out: beta t1/2 (converted)
Summary of the method: (§4)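 Two alert chimpanzees were given 1 mg/kg po as a 1 mg/mL suspension in 50:50 (v/v) 0.5% methylcellulose and Tang orange juice containing 1% Tween-80. EDTA blood was taken predose and at 2–96 h. Bioavailability was calculated against a 0.5 mg/kg iv dose given to one animal.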

[25] = Oral bioavailability in chimpanzee at 1 mg/kg; type: ADME, organism-based, Pan troglodytes; details: in vivo; summary of the method: as §4

Structure (SMILES): COCC(COC)Nc1nc(C)nc2c(-c3ccc(Cl)cc3Cl)c(C)nn12
logP [1]: 4.97
solubility [2]: < 1 µg/mL
solubility [3]: < 1 µg/mL
solubility [4]: 230 µg/mL (≈ 561 µM)
Activity (Rattus norvegicus [5]): Active
Activity (Rattus norvegicus [6]): 72%

Structure (SMILES): CCCC(C)Nc1nc(C)nc2c(-c3ccc(OC)nc3C)c(C)nn12 (centres undefined)
IC50 [7]: 3.5 nM
AUC [8]: 0.955 µM·h
Cmax [9]: 156 nM
half-life [10]: 11.8 h

Structure (SMILES): CCCCC(C)Nc1nc(C)nc2c(-c3ccc(OC)nc3C)c(C)nn12 (centres undefined)
IC50 [7]: 5.1 nM

Structure (SMILES): CCCN(CCC)c1nc(C)nc2c(-c3c(C)cc(N(C)C)nc3C)c(C)nn12
IC50 [7]: 14.9 nM

Structure (SMILES): COCCN(CCOC)c1nc(C)nc2c(-c3ccc(OC)cc3C)c(C)nn12.O=S(=O)(O)c1ccccc1
half-life [11]: 27 h
IC50 [12]: 72.9 nM
logP [1]: 4.76
AUC [8]: 1.66 µM·h
Cmax [9]: 369 nM
half-life [10]: 10.1 h
solubility [3]: < 1 µg/mL
solubility [4]: 2500 µg/mL
clearance [13]: 20 mL/min/kg
Vd [14]: 14.6 L/kg
Cmax [15]: 851 nM
Tmax [16]: 0.5 h
bioavailability [17]: 51%
AUC(0-inf) [18]: 2.04 µM·h
AUC(0-inf) [19]: 0.212 µM·h
Cmax [20]: 27 nM
clearance [21]: 10.2 mL/min/kg
Vd [22]: 9.52 L/kg
half-life [23]: 20.2 h
half-life [24]: 16.5 h
bioavailability [25]: 5.2%

Structure (SMILES): CCC[C@H](C)Nc1nc(C)nc2c(-c3ccc(OC)nc3C)c(C)nn12
IC50 [7]: 4.5 nM

Structure (SMILES): CCC(CC)Nc1nc(C)nc2c(-c3c(C)cc(N(C)C)nc3C)c(C)nn12
IC50 [7]: 25.6 nM

Structure (SMILES): COCCN(CCOC)c1nc(C)nc2c(-c3c(C)cc(N(C)C)nc3C)c(C)nn12
IC50 [7]: 133 nM

Structure (SMILES): CCN(CC)c1nc(C)nc2c(-c3c(C)cc(N(C)C)nc3C)c(C)nn12
IC50 [7]: 58 nM

Structure (SMILES): CCCCN(CC)c1nc(C)nc2c1c(C)cn2-c1c(C)cc(C)cc1C.Cl
logP [1]: > 5
solubility [2]: < 1 µg/mL

Structure (SMILES): CCCCN(CC)c1nc(C)nc2c(-c3c(C)cc(N(C)C)nc3C)c(C)nn12
IC50 [7]: 32.8 nM

Structure (SMILES): CCCCN(CCC)c1nc(C)nc2c(-c3c(C)cc(N(C)C)nc3C)c(C)nn12
IC50 [7]: 12.8 nM

The next lines start with the values.

IC50 [7]: 81.6 nM
Structure (SMILES): CCN(C)c1nc(C)nc2c(-c3ccc(OC)nc3C)c(C)nn12

IC50 [7]: 12 nM
Structure (SMILES): CCN(CC)c1nc(C)nc2c(-c3ccc(OC)nc3C)c(C)nn12

IC50 [7]: 5.7 nM
Structure (SMILES): CCCN(CCC)c1nc(C)nc2c(-c3ccc(OC)nc3C)c(C)nn12

IC50 [7]: 7 nM
AUC [8]: 0.916 µM·h
Cmax [9]: 168 nM
half-life [10]: 7.9 h
Structure (SMILES): CC[C@H](C)Nc1nc(C)nc2c(-c3ccc(OC)nc3C)c(C)nn12

IC50 [7]: 6.6 nM
Structure (SMILES): CCN(CCOC)c1nc(C)nc2c(-c3ccc(OC)nc3C)c(C)nn12
